Data from ChEMBL document CHEMBL4364253, “Application of Dually Activated Michael Acceptor to the Rational Design of Reversible Covalent Inhibitor for Enterovirus 71 3C Protease” (J Med Chem, 2019).
Calls of active or inactive are those of the source.

Key:
[1] = Reversible inhibition of Enterovirus 71 3C protease assessed as overall inhibition constant using NMA-IEALFQGPPK(DNP)FR as substrate pre-incubated for 30 mins followed by substrate addition and measured over 30 mins by fluorescence method; design: species or system Enterovirus A71
RD = assay: Cytotoxicity against human RD cells at 100 uM after 24 hrs by WST-1 assay relative to control; assay type: cell-based
Enterovirus A71 [2] = assay: Antiviral activity against pseudotyped Enterovirus A71 infected in human muscular rhabdomyosarcoma cells treated prior to viral infection and measured after 24 hrs by luminescence method; assay type: functional, organism-based; settings: Enterovirus A
[3] = target: T1, Calpain-1 catalytic subunit (Homo sapiens) (UniProt P07384); assay: Inhibition of human Calpain1 at 50 uM using Ac-LLY-AFC as substrate preincubated for 5 mins followed by substrate addition and measured after 10 mins by fluorescence method relative to control
T1 sequence (whole entry): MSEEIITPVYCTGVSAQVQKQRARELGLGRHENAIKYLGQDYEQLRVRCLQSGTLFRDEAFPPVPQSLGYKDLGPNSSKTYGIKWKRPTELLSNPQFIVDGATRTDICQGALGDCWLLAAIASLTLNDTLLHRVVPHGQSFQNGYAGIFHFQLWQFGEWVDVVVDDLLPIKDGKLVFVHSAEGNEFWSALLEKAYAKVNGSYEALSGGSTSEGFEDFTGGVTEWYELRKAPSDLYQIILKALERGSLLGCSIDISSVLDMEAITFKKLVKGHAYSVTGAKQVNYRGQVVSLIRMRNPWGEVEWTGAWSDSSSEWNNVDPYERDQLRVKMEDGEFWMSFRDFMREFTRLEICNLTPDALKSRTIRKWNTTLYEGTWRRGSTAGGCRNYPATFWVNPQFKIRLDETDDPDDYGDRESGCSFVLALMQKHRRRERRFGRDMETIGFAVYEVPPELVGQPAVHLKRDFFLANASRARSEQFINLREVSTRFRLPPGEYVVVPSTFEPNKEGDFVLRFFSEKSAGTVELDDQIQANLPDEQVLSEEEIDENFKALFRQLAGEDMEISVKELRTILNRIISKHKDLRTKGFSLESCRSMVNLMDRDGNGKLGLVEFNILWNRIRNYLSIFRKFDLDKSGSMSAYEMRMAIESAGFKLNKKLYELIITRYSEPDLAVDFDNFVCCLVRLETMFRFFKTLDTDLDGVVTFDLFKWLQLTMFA

[4] = target: Chymotrypsinogen A (Bos taurus) (UniProt P00766); assay: Inhibition of bovine pancreas alpha-chymotrypsin at 50 uM after 30 mins using N-Succinyl-L-phenylalanine- p-nitroanilide measured for 30 mins
[5] = target: T2, Cathepsin K (Homo sapiens) (UniProt P43235); assay: Inhibition of human Cathepsin K at 50 uM using Ac-LR-AFC as substrate preincubated for 10 to 15 mins followed by substrate addition and measured for 30 to 60 mins by fluorescence method relative to control
T2 sequence (whole entry): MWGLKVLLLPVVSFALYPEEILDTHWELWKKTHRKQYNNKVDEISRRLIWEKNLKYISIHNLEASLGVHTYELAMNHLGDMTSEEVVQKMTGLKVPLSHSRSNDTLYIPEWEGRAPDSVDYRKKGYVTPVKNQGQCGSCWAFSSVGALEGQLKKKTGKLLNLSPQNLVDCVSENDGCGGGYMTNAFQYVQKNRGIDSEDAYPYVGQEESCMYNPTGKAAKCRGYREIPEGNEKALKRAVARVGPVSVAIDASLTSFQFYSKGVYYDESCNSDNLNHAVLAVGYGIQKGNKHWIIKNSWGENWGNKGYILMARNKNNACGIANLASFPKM

Enterovirus A71 [6] = assay: Irreversible covalent inhibition of Enterovirus 71 3C protease assessed as Kinact/Ki ratio using NMA-IEALFQGPPK(DNP)FR as substrate and measured for 1 to 1.5 hrs by fluorescence method
Enterovirus A71 [7] = assay: Irreversible covalent inhibition of Enterovirus 71 3C protease up to 80 uM using NMA-IEALFQGPPK(DNP)FR as substrate by fluorescence method; settings: TDE = time-dependent effect
Enterovirus A71 [8] = assay: Irreversible covalent inhibition of Enterovirus 71 3C protease assessed as steady-state velocity approaching zero up to 64 uM using NMA-IEALFQGPPK(DNP)FR as substrate by fluorescence method
Enterovirus A71 [9] = assay: Reversible inhibition of Enterovirus 71 3C protease assessed as recovery of enzyme activity at 10 to 20 equivalent using peptide substrate pre-incubated for 1 hr followed by dilution prior to substrate addition using ultra-filtered sample relative to control
Enterovirus A71 [10] = assay: Binding affinity to Enterovirus 71 3C protease assessed as enzyme-compound covalent adduct formation via Cys147 residue by measuring ratio of peak intensity of covalently modified to unmodified protein at 10 equivalent after 30 mins by HPLC-ESI/MS analysis
In short: (§1)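 Recombinant EV71 3C protease (40 µM) incubated with inhibitor at 30 °C in 50 mM Tris, 150 mM NaCl, 1 mM EDTA-2Na, pH 7.0. Free inhibitor and salts removed by three ultrafiltration washes with water (10 kDa cutoff). Analysis by HPLC-ESI-Orbitrap MS with 0.1% formic acid water/acetonitrile mobile phases. Spectra deconvoluted; modification given as adduct-to-unmodified protein peak intensity ratio (I_add/I_pro).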

Enterovirus A71 [11] = assay: Antiviral activity against pseudotyped FY Enterovirus A71 harboring luciferase reporter gene infected in HEK-293T cells in presence of ethanolamine by Bright-Glo Luciferase Assay; assay type: functional, organism-based
Enterovirus A71 [12] = assay: Inhibition of Enterovirus 71 3C protease in presence of lysine
Enterovirus A71 [13] = assay: Antiviral activity against pseudotyped FY Enterovirus A71 harboring luciferase reporter gene infected in HEK-293T cells in presence of lysine by Bright-Glo Luciferase Assay; assay type: functional, organism-based
Enterovirus A71 [14] = assay: Inhibition of Enterovirus 71 3C protease in presence of glutathione
Enterovirus A71 [15] = assay: Antiviral activity against pseudotyped FY Enterovirus A71 harboring luciferase reporter gene infected in HEK-293T cells in presence of glutathione by Bright-Glo Luciferase Assay; assay type: functional, organism-based
Enterovirus A71 [16] = assay: Inhibition of Enterovirus 71 3C protease in presence of ethanolamine
Enterovirus A71 [17] = assay: Binding affinity to Enterovirus 71 3C protease assessed as enzyme-compound covalent adduct formation via Cys147 residue by measuring ratio of peak intensity of covalently modified to unmodified protein at 10 to 20 equivalent after 1 hr by HPLC-ESI/MS analysis; in short: as §1
Enterovirus A71 [18] = assay: Reversible inhibition of Enterovirus 71 3C protease assessed as recovery of enzyme activity at 10 to 20 equivalent using peptide substrate pre-incubated for 1 hr followed by dialysis and subsequent substrate addition measured up to 72 hrs relative to control; design: scale not given: the % may be the effect or the level left

SMILES	Ki [1]	Activity (RD)	EC50 (Enterovirus A71 [2])	other results
CCOC(=O)C(Br)=C[C@H](C[C@@H]1CCCNC1=O)NC(=O)[C@H](Cc1ccc(F)cc1)NC(=O)c1cc(C)on1	117 nM	100%	350 nM	–
COC(=O)C(C#N)C[C@H](C[C@@H]1CCCNC1=O)NC(=O)[C@H](Cc1ccc(F)cc1)NC(=O)c1cc(C)on1 (mixture of isomers)	–	–	> 100000 nM	–
Cc1cc(C(=O)N[C@@H](Cc2ccc(F)cc2)C(=O)N[C@H](/C=C(\C#N)c2ccccn2)C[C@@H]2CCCNC2=O)no1	119 nM	100%	460 nM	inhibition [3]: < 50%; inhibition [4]: inactive; inhibition [5]: 65%
Cc1cc(C(=O)N[C@@H](Cc2ccc(F)cc2)C(=O)N[C@H](C=O)C[C@@H]2CCCNC2=O)no1	–	–	–	inhibition [3]: < 50%; inhibition [5]: Active
Cc1cc(C(=O)N[C@@H](Cc2ccc(F)cc2)C(=O)N[C@H](/C=C(\C#N)C(=O)OC(C)C)C[C@@H]2CCCNC2=O)no1	16.1 nM	–	58 nM	–
Cc1cc(C(=O)N[C@@H](Cc2ccc(F)cc2)C(=O)N[C@H](/C=C(\C#N)c2ccsc2)C[C@@H]2CCCNC2=O)no1	516 nM	–	3100 nM	inhibition [3]: < 50%; inhibition [4]: inactive; inhibition [5]: < 50%
CCOC(=O)/C=C/[C@H](C[C@@H]1CCCNC1=O)NC(=O)[C@H](Cc1ccc(F)cc1)NC(=O)c1cc(C)on1	–	–	17000 nM	Ratio (Enterovirus A71 [6]): 72 M⁻¹ s⁻¹; inhibition (Enterovirus A71 [7]): Tde; inhibition (Enterovirus A71 [8]): Active
COC(=O)C(Br)=C[C@H](C[C@@H]1CCCNC1=O)NC(=O)[C@H](Cc1ccc(F)cc1)NC(=O)c1cc(C)on1	115 nM	100%	290 nM	–
CCCOC(=O)/C(C#N)=C/[C@H](C[C@@H]1CCCNC1=O)NC(=O)[C@H](Cc1ccc(F)cc1)NC(=O)c1cc(C)on1	10.3 nM	–	77 nM	–
COC(=O)/C=C/[C@H](C[C@@H]1CCCNC1=O)NC(=O)[C@H](Cc1ccc(F)cc1)NC(=O)c1cc(C)on1	–	–	18300 nM	Ratio (Enterovirus A71 [6]): 34 M⁻¹ s⁻¹; Activity (Enterovirus A71 [9]): inactive; Ratio (Enterovirus A71 [10]): > 100; inhibition (Enterovirus A71 [7]): Tde; inhibition [3]: < 50%; inhibition [4]: inactive; inhibition (Enterovirus A71 [8]): Active; inhibition [5]: < 50%
CCOC(=O)C(Cl)=C[C@H](C[C@@H]1CCCNC1=O)NC(=O)[C@H](Cc1ccc(F)cc1)NC(=O)c1cc(C)on1	164 nM	100%	380 nM	–
CCCN(C(=O)OC(C)(C)C)C(=O)/C(C#N)=C/[C@H](C[C@@H]1CCCNC1=O)NC(=O)[C@H](Cc1ccc(F)cc1)NC(=O)c1cc(C)on1	18 nM	–	89 nM	–
Cc1cc(C(=O)N[C@@H](Cc2ccc(F)cc2)C(=O)N[C@H](C=C(Cl)C#N)C[C@@H]2CCCNC2=O)no1	–	100%	> 100000 nM	–
Cc1cc(C(=O)N[C@@H](Cc2ccc(F)cc2)C(=O)N[C@@H](C[C@@H]2CCCNC2=O)C(O)C#N)no1 (stereo partly specified)	–	–	–	inhibition [3]: Active; inhibition [5]: Active
CCNC(=O)/C(C#N)=C/[C@H](C[C@@H]1CCCNC1=O)NC(=O)[C@H](Cc1ccc(F)cc1)NC(=O)c1cc(C)on1	332 nM	–	510 nM	–
Cc1cc(C(=O)N[C@@H](Cc2ccc(F)cc2)C(=O)N[C@H](/C=C(\C#N)C(=O)N(C)C)C[C@@H]2CCCNC2=O)no1	94 nM	–	110 nM	Activity (Enterovirus A71 [11]): Active; inhibition (Enterovirus A71 [12]): Active; Activity (Enterovirus A71 [13]): Active; inhibition (Enterovirus A71 [14]): inactive; Activity (Enterovirus A71 [15]): Active; inhibition (Enterovirus A71 [16]): Active; Ratio (Enterovirus A71 [17]): 1
COC(=O)C(Cl)=C[C@H](C[C@@H]1CCCNC1=O)NC(=O)[C@H](Cc1ccc(F)cc1)NC(=O)c1cc(C)on1	152 nM	100%	670 nM	inhibition [3]: < 50%; inhibition [4]: inactive; inhibition [5]: < 50%
CNC(=O)/C(C#N)=C/[C@H](C[C@@H]1CCCNC1=O)NC(=O)[C@H](Cc1ccc(F)cc1)NC(=O)c1cc(C)on1	304 nM	–	400 nM	Activity (Enterovirus A71 [9]): Active; inhibition [3]: < 50%; Activity (Enterovirus A71 [18]): 50%; inhibition [4]: inactive; inhibition [5]: < 50%; Ratio (Enterovirus A71 [17]): 0.1
Cc1cc(C(=O)N[C@@H](Cc2ccc(F)cc2)C(=O)N[C@H](C=C(Br)C#N)C[C@@H]2CCCNC2=O)no1	–	100%	> 100000 nM	–
Cc1cc(C(=O)N[C@@H](Cc2ccc(F)cc2)C(=O)N[C@H](/C=C(\C#N)c2ccc3ccccc3c2)C[C@@H]2CCCNC2=O)no1	–	–	13000 nM	–
CCOC(=O)/C(C#N)=C/[C@H](C[C@@H]1CCCNC1=O)NC(=O)[C@H](Cc1ccc(F)cc1)NC(=O)c1cc(C)on1	13.1 nM	–	72 nM	–
Cc1cc(C(=O)N[C@@H](Cc2ccc(F)cc2)C(=O)N[C@H](/C=C(\C#N)c2ccccc2)C[C@@H]2CCCNC2=O)no1	–	–	> 100000 nM	–
CCCNC(=O)/C(C#N)=C/[C@H](C[C@@H]1CCCNC1=O)NC(=O)[C@H](Cc1ccc(F)cc1)NC(=O)c1cc(C)on1	752 nM	–	990 nM	–
CC(C#N)=C[C@H](C[C@@H]1CCCNC1=O)NC(=O)[C@H](Cc1ccc(F)cc1)NC(=O)c1cc(C)on1	–	–	> 100000 nM	–
Cc1cc(C(=O)N[C@@H](Cc2ccc(F)cc2)C(=O)N[C@H](/C=C(/C#N)c2ccccn2)C[C@@H]2CCCNC2=O)no1	693 nM	90%	2700 nM	–
Cc1cc(C(=O)N[C@@H](Cc2ccc(F)cc2)C(=O)N[C@H](CC(C#N)c2ccccn2)C[C@@H]2CCCNC2=O)no1 (mixture of isomers)	–	50%	> 100000 nM	–
CNC(=O)/C=C/[C@H](C[C@@H]1CCCNC1=O)NC(=O)[C@H](Cc1ccc(F)cc1)NC(=O)c1cc(C)on1	–	–	21000 nM	Ratio (Enterovirus A71 [6]): 46 M⁻¹ s⁻¹; Ratio (Enterovirus A71 [10]): > 100; inhibition (Enterovirus A71 [7]): Tde; inhibition (Enterovirus A71 [8]): Active
Cc1cc(C(=O)N[C@@H](Cc2ccc(F)cc2)C(=O)N[C@H](/C=C(/C#N)c2ccsc2)C[C@@H]2CCCNC2=O)no1	–	–	19500 nM	–
